Broadly, the IC50 is the concentration at which inhibition is half-maximal.

The test concerns the target Sodium-dependent dopamine transporter (Macaca fascicularis, UniProt Q9GJT6). Put plainly: Inhibition of [3H]WIN-35428 binding to dopamine transporter using of Cynomolgus monkey caudate-putamen. The gist of the method: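 Caudate-putamen membranes (washed in 50 mM Tris-HCl pH 7.4, 3800g spins) incubated at 4 mg original wet tissue/mL with 0.3 nM [3H]WIN35,428 and 7–14 competitor concentrations in 50 mM Tris-HCl/100 mM NaCl pH 7.4, 2 h at 0–4 °C. Filtered on BSA-soaked GF/B filters, scintillation counting. Nonspecific binding defined with 30 μM (–)-cocaine. IC50 computed by EBDA; independent experiments in triplicate.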

Sequence of Sodium-dependent dopamine transporter (Q9GJT6 whole entry): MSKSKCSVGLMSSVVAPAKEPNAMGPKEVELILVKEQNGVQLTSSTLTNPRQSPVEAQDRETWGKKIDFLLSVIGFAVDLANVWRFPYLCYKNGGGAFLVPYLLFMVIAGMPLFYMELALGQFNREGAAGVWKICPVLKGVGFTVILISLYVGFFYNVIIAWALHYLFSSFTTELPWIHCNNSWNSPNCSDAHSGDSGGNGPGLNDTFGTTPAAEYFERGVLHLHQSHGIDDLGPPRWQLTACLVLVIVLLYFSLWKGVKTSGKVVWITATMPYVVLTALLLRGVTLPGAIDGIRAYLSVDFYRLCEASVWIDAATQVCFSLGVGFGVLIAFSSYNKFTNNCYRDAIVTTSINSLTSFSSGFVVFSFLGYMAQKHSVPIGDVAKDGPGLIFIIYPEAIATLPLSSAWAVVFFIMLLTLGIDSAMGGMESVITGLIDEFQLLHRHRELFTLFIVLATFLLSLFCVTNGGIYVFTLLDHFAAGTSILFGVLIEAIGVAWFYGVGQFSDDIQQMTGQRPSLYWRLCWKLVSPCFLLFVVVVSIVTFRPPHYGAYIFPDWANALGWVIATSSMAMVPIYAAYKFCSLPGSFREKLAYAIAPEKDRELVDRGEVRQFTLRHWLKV

On to `COC(=O)[C@@H]1C2CCC(C[C@@H]1OC(c1ccc(F)cc1)c1ccc(F)cc1)N2CCCN1CC[S][Re]2(=[O])[S]CC[N]2C(=O)C1` (some centres not stated), for which the IC50 came to 343 nM.

Take `COC(=O)C1C(c2ccc(Cl)c(Cl)c2)CC2CCC1N2CCC[N+]12CC[S][Re]13(=[O])[S]CC[N]3C(=O)C2` (stereo not drawn) [[N-[2-[(3'-N'-Propyl-3''beta-(3,4-dichlorophenyl)tropane-2''beta-carboxylic acid methyl ester)(2-mercaptoethyl)amino]acetyl]-2-aminoethanethiolato]rhenium(V) oxide]: the half-inhibitory concentration (IC50) turned out to be 37.2 nM.

These data come from BindingDB's records for doi:10.1021/jm960868t (Organix, 1997).
